In the experiment the test system is MCF7. As to the kind of experiment: Cytotoxicity against human ER positive MCF7 cells assessed as cell viability at 1 uM after 72 hrs by MTT assay. In kind it is functional, cell-based. The method, boiled down: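 Lines kept in DMEM with 10% fetal bovine serum and 1% penicillin/streptomycin at 37 °C, 5% CO2. Compound applied at 1 µM for 72 h, then standard MTT reduction read-out. Viability given as mean percentage of formazan formed by treated cells relative to mock-treated cells (0.1% DMSO). Run in quadruplicate, standard error, Student's t-test.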
On the technique in general: Tetrazolium assays rely on reduction of a dye to a coloured formazan, in cell work by metabolically active cells.

Molecules are shown by their SMILES. Active and inactive are the calls of the source. The calls are words filed in the database; no cut-off is given here.

Take `COc1cc(-c2ccc[nH]2)[nH]c1/C=C1\N=C(C)C(C(=O)CCCCC(=O)Oc2ccc3c(c2)CC[C@@H]2[C@@H]3CC[C@]3(C)C(=O)CC[C@@H]23)=C1C`: the result was inactive.
Turning to `COc1cc(-c2ccc[nH]2)[nH]c1/C=C1\N=C(C)C(C(=O)CCCCCCCCC(=O)Oc2ccc3c(c2)CC[C@@H]2[C@@H]3CC[C@]3(C)C(=O)CC[C@@H]23)=C1C`, the result was inactive.

The record behind these values is ChEMBL document CHEMBL2417509, “Synthesis and biological evaluation of prodigiosene conjugates of porphyrin, estrone and 4-hydroxytamoxifen” (2013).
